Experimental data of several laboratories.
Protocols differ between the studies behind these lines. pEC50, pIC50, pKd, pKi: −log10 of the molar value.
FOLH1: Glutamate carboxypeptidase 2 (FOLH1, Homo sapiens, UniProt Q04609)
PIK3CA: Phosphatidylinositol 4,5-bisphosphate 3-kinase catalytic subunit alpha isoform (PIK3CA, Homo sapiens, UniProt P42336)
T1R2/T1R3: T1R2/T1R3 (Homo sapiens, UniProt Q7RTX0+Q8TE23)

CC1(C)CN(CCCCC(=O)N[C@@H](CCCCNC(=O)CCCCCCC(=O)NCCCC[C@H](NC(=O)N[C@@H](CCC(=O)O)C(=O)O)C(=O)O)C(=O)O)CC[N]2CC(C)(C)[S][Tc]2(=[O])[S]1 (stereo partly shown)  pKd (FOLH1; binding, radioligand): 7.84
CN(C)C(=O)c1cc2cnc(Nc3cccc4c(=O)cc(N5CCOCC5)oc34)nc2n1C1CCCC1  pIC50 (PIK3CA; enzyme activity, inhibitor, radiometric): < 5.00
O.O=C([O-])CN(CCN(CC(=O)[O-])Cc1cc(CCC(=O)O)ccc1O)Cc1cc(CCC(=O)NCCCCCC(=O)NCCCC[C@H](NC(=O)N[C@@H](CCC(=O)O)C(=O)O)C(=O)O)ccc1[O-].[Ga+3]  pKd (FOLH1; binding, radioligand): 7.94
CC[C@H](C)[C@H](NC(=O)C[C@@H](NC(=O)CCC(=O)O)C(=O)O)C(=O)N[C@H]1CCc2cccc3c2N(C1=O)[C@H](C(=O)NCc1cn[nH]n1)C3  pKi (Granzyme B (GZMB, Homo sapiens, UniProt P10144); enzyme activity, inhibitor, fluorescence): 8.14
CCC(C(=O)N1C(=O)C(=Nc2ccc(Cl)cc2Br)c2ccccc21)c1ccccc1 (stereo not shown)  pIC50 (PIK3CA; enzyme activity, inhibitor, ADP detection): 6.39
CC1(C)CN(CCCCC(=O)N[C@H](Cc2ccccc2)C(=O)N[C@H](Cc2ccccc2)C(=O)N[C@@H](CCCCNC(=O)CCCCCCC(=O)NCCCC[C@H](NC(=O)N[C@@H](CCC(=O)O)C(=O)O)C(=O)O)C(=O)O)CC[N]2CC(C)(C)[S][Tc]2(=[O])[S]1 (stereo partly shown)  pKd (FOLH1; binding, radioligand): 7.81
O=S(=O)(O)NC1CCCCC1  pEC50 (T1R2/T1R3; calcium signal, agonist): 2.56
O=C1C(=Nc2ccc(Cl)cc2Br)c2ccccc2N1Cc1ccc(Br)cc1  pIC50 (PIK3CA; enzyme activity, inhibitor, ADP detection): 7.36
CN1CCN(c2cc(=O)c3ccc(Nc4ncc5cc(C(=O)N(C)C)n(C6CCCC6)c5n4)cc3o2)CC1  pIC50 (PIK3CA; enzyme activity, inhibitor, radiometric): < 5.00
CC(C)c1cccc(C(C)C)c1N=C1C(=O)N(Cc2ccc(Br)cc2)c2ccccc21  pIC50 (Phosphatidylinositol 4,5-bisphosphate 3-kinase catalytic subunit beta isoform (PIK3CB, Homo sapiens, UniProt P42338); enzyme activity, inhibitor, ADP detection): 7.06
CN(C)C(=O)c1cc2cnc(Nc3ccc4c(=O)cc(N5CCOCC5)oc4c3)nc2n1C1CCCC1  pIC50 (PIK3CA; enzyme activity, inhibitor, radiometric): 7.49
OC[C@H]1O[C@H](O[C@]2(CCl)O[C@H](CCl)[C@@H](O)[C@@H]2O)[C@H](O)[C@@H](O)[C@H]1Cl  pEC50 (T1R2/T1R3; calcium signal, agonist): 3.64
C=CCN1C(=O)C(=Nc2cccc(C)c2)c2ccccc21  pIC50 (PIK3CA; enzyme activity, inhibitor, ADP detection): 6.69
